Structures are written as SMILES.

What all share (assay type): functional
The subject of test [1] is Mus musculus. The test can be described thus: Trypanocidal Activity at I.C.E. value 0.75 when administered subcutaneously. The method in brief: (§1)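 Mice, in groups of five per dose, were given a standard inoculum of blood-stage T. rhodesiense that is lethal to all untreated controls, then dosed subcutaneously. Usually 11 dose levels were used (2^n × 0.42 mg/kg).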
For test [2], the system named is Mus musculus. The test can be described thus: Trypanocidal Activity at I.C.E. value 0.24 when administered perorally.
Test [3] relates to Mus musculus. Kind of test: Trypanocidal Activity at I.C.E. value 0.56 when administered subcutaneously. The essentials: as §1
The subject of test [4] is Trypanosoma brucei rhodesiense. The test can be described thus: In Vitro measurement of inhibition of thymidine uptake in cell culture of Trypanosoma rhodesiense. The note with it: read-out: ID50 (the source's name). The essentials: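 Parasites harvested from infected rats and incubated 3 h across a drug concentration series, usually 0.1–100 µg/mL. Incorporation of radiolabeled thymidine measured. ID50 is the concentration (µg/mL) producing 50% inhibition.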

Test [5] has as its system Trypanosoma brucei rhodesiense. The test can be described thus: In Vitro measurement of inhibition of leucine uptake in cell culture of Trypanosoma rhodesiense. Particulars: read-out: ID50 (the source's name). The essentials:
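Trypanosomes harvested from infected rats, cultured 3 h with several concentrations of drug, usually 0.1–100 µg/mL. Radiolabeled L-leucine uptake measured. ID50 is the concentration in µg/mL giving 50% inhibition of incorporation.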

Test [6] concerns Mus musculus. Kind of test: Trypanocidal Activity at I.C.E. value 0.60 when administered perorally.
In test [7] the test system is Mus musculus. The test can be described thus: Trypanocidal Activity at I.C.E. value 0.52 when administered subcutaneously. The essentials:
(§2)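 Blood-stage T. rhodesiense infection came from a standard inoculum lethal to all untreated mice. Drug was given by subcutaneous injection to groups of five mice. Survival beyond 30 days counted as cure. […] Sub-curative doses scored 0, and data were normalized at each dose.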

Test [8] has as its system Mus musculus. Kind of test: Trypanocidal Activity at I.C.E. value 0.54 when administered subcutaneously. The method in brief: as §2
Test [9] concerns Mus musculus. Kind of test: Trypanocidal Activity at I.C.E. value 0.70 when administered perorally.
Test [10] deals with Mus musculus. The test can be described thus: Trypanocidal Activity at I.C.E. value 0.27 when administered perorally.
The test system of test [11] is Mus musculus. Kind of test: Trypanocidal Activity at I.C.E. value 0.92 when administered subcutaneously. The essentials:
as §1

Test [12] relates to Mus musculus. The test can be described thus: Trypanocidal Activity at I.C.E. value 0.72 when administered subcutaneously. The method in brief:
as §1

With `Br.Cc1cccc2n1cc(COc1ccc(/C=N/NC(=N)N3CCCC3)cc1)[n+]2C.[Br-]`, the CD50 in the test with Mus musculus [1] worked out at 0.4 mg/kg; with Mus musculus [2], 53 mg/kg.

As for `CN(C)C(=N)N/N=C/c1ccc(-c2cn3ccsc3[n+]2C)cc1.I.[I-]`, the CD50 with Mus musculus [3] stood at 0.2 mg/kg. The IC50 in [4] and in test [5] was 1 µg/mL in each case.

With `CNC(=N)N/N=C/c1ccc(-c2cn3ccsc3[n+]2C)cc1.I.[I-]`, the CD50 in the test with Mus musculus [6] is 6.6 mg/kg; in the test with Mus musculus [7], 0.4 mg/kg. In addition, the results for the IC50 in [4] and in test [5] were 1.5 µg/mL and 1.2 µg/mL, respectively.

For `Br.C[n+]1c(-c2ccc(/C=N/NC(=N)N3CCCC3)cc2)cn2ccsc21.[Br-]`, the CD50 in the test with Mus musculus [8] came out at 0.1 mg/kg; in the test with Mus musculus [9], 3.3 mg/kg.

For `Br.CCCSc1ccc2n(c1)cc(-c1ccc(/C=N/NC(=N)N)cc1)[n+]2C.[Br-]`, the CD50 is 26 mg/kg in the test on Mus musculus [10] and 0.2 mg/kg with Mus musculus [11].

In the case of `Br.C[n+]1c(/C=C/c2ccc(/C=N/NC(=N)NO)cc2)cn2ccccc21.[Br-]`, in the test on Mus musculus [12], the CD50 is 0.2 mg/kg.

Values taken from ChEMBL document CHEMBL1124947, “Cationic antiprotozoal drugs. Trypanocidal activity of 2-(4'-formylphenyl)imidazo[1,2-a]pyridinium guanylhydrazones and related derivatives of quaternary heteroaromatic compounds” (J Med Chem, 1990).
